Experimental findings from ChEMBL document CHEMBL4270643, “Structure-based drug design: Synthesis and biological evaluation of quinazolin-4-amine derivatives as selective Aurora A kinase inhibitors” (Eur J Med Chem, 2018) are described below.

The term IC50 denotes the midpoint of a concentration-inhibition curve.

Activity calls are given as the source filed them. The calls are words filed in the database; no cut-off is given here.

Data set [1] relates to Mus musculus. The experiment in a line: Toxicity in BALB/c athymic nude mouse xenografted with human MDA-MB-231 cells assessed as effect on liver weight at 30 mg/kg, ig administered every 2 days for 18 days measured post last dose. It is filed as organism-based. Particulars: in vivo, po. Put shortly: (§1)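 Xenograft-bearing nude mice dosed intragastrically every 2 days for 18 days; body weight tracked throughout. After treatment ended, liver, lung, kidney and spleen weighed in untreated, vehicle and dosed groups; unpaired two-tailed t-test; mean ±SD, n=4.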

Data set [2] addresses T1, Aurora kinase A (Homo sapiens) (UniProt O14965).
T1 sequence (whole entry): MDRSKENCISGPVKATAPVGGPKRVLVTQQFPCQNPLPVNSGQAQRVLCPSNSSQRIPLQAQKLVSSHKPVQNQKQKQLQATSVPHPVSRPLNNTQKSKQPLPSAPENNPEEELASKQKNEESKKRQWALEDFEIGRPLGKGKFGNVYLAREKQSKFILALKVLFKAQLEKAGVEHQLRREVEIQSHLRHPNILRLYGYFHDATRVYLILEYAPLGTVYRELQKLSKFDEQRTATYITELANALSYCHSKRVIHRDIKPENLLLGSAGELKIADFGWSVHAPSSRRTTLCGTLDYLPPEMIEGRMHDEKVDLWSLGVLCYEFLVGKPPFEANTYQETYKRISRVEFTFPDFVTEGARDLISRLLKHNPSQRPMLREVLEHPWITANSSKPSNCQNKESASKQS
The experiment in a line: Inhibition of Aurora A phosphorylation at Thr288 residue in human 293T cells at 1 to 2 uM after 24 hrs by western blot analysis. The data set is classed as cell-based. The gist of the method:
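293T cells treated 24 h with increasing doses or 0.1% DMSO control; lysates probed by Western blot for p-Aurora A (Thr288) and p-histone H3 (Ser10), with GAPDH as loading control.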

The target in data set [3] is Voltage-gated inwardly rectifying potassium channel KCNH2 (Homo sapiens, UniProt Q12809). In words: Inhibition of human ERG expressed in CHO cells at -80 mV holding potential by whole-cell patch clamp method. The data set is classed as cell-based. Background: The patch-clamp technique gives a direct electrical read-out from membranes.
The test system of data set [4] is MDA-MB-231. The experiment in a line: Cell cycle arrest in human MDA-MB-231 cells assessed as accumulation of cells with 4N/8N DNA content after 24 hrs by propidium iodide staining based flow cytometry. The data set is classed as functional. Put shortly:
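MDA-MB-231 cells exposed to test compound at indicated doses, MLN8237, or 0.1% DMSO control for 24 h; cell-cycle distribution, including G2/M and 4N/8N populations, read by flow cytometry.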
On the technique in general: Flow cytometry measures light scatter and fluorescence of single cells or particles in a stream.

The subject of another data set is MCF7. The experiment in a line: Antiproliferative activity against human MCF7 cells after 48 hrs by CCK8 assay. It is filed as functional, cell-based. To be noted: Homo sapiens, MCF7, 48 h; read-out: IC50. A general note: Formazan colour is commonly taken as a measure of viable cells.
Data set [5] relates to Mus musculus. The experiment in a line: Toxicity in BALB/c athymic nude mouse xenografted with human MDA-MB-231 cells assessed as effect on RDW-SD level at 30 mg/kg, ig administered every 2 days for 18 days measured post last dose. It is filed as organism-based. To be noted: in vivo, po. The gist of the method:
(§2)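 After the 18-day intragastric course (every 2 days), blood cell counts taken from untreated, vehicle and dosed mice; groups compared by unpaired two-tailed t-test; mean ±SD, n=4.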

A further data set has as its system K562. In words: Antiproliferative activity against human K562 cells after 48 hrs by CCK8 assay. It is filed as functional, cell-based. To be noted: Homo sapiens, K562, 48 h; read-out: IC50.
The subject of data set [6] is Mus musculus. The experiment in a line: Toxicity in BALB/c athymic nude mouse xenografted with human MDA-MB-231 cells assessed as effect on WBC level at 30 mg/kg, ig administered every 2 days for 18 days measured post last dose. The data set is classed as organism-based. Particulars: in vivo, po. The gist of the method:
as §2

For data set [7], the system named is MDA-MB-231. The experiment in a line: Antitumor activity against human MDA-MB-231 cells xenografted in BALB/c athymic nude mouse assessed as tumor growth inhibition at 30 mg/kg, ig administered every 2 days for 18 days relative to control. It is filed as functional. To be noted: MDA-MB-231, po, read-out: TGI. The gist of the method:
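Nude mice with established MDA-MB-231 xenografts dosed intragastrically every 2 days for 18 days; vehicle control group; n=4 per group. Tumor volume estimated over time and compared by two-way repeated-measures ANOVA; dissected tumors weighed at end. Data as mean ±SD.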

Data set [8] relates to MDA-MB-231. In words: Induction of apoptosis in human MDA-MB-231 cells assessed as annexin-V positive cells at 2 uM after 48 hrs by Annexin-V-FITC/propidium iodide staining based flow cytometry (reference value: 15.46 +/- 1.18%). The data set is classed as functional.
Another data set is filed under the species Homo sapiens. The experiment in a line: Selectivity ratio of IC50 for Aurora B (unknown origin) to IC50 for Aurora A (unknown origin).
Data set [9] deals with Mus musculus. In words: Toxicity in BALB/c athymic nude mouse xenografted with human MDA-MB-231 cells assessed as effect on spleen weight at 30 mg/kg, ig administered every 2 days for 18 days measured post last dose. It is filed as organism-based. Particulars: in vivo, po. Put shortly: as §1
The subject of data set [10] is Mus musculus. In words: Toxicity in BALB/c athymic nude mouse xenografted with human MDA-MB-231 cells assessed as effect on MCH level at 30 mg/kg, ig administered every 2 days for 18 days measured post last dose. The data set is classed as organism-based. To be noted: in vivo, po. The gist of the method:
as §2

Data set [11] has as its system Mus musculus. The experiment in a line: Toxicity in BALB/c athymic nude mouse xenografted with human MDA-MB-231 cells assessed as effect on PLT level at 30 mg/kg, ig administered every 2 days for 18 days measured post last dose. The data set is classed as organism-based. Particulars: in vivo, po. The gist of the method: as §2
In data set [12] the test system is Mus musculus. The experiment in a line: Toxicity in BALB/c athymic nude mouse xenografted with human MDA-MB-231 cells assessed as body weight loss at 30 mg/kg, ig administered every 2 days for 18 days measured during compound dosing. The data set is classed as organism-based. Particulars: in vivo, po. The gist of the method: as §1

Voltage-gated inwardly rectifying potassium channel KCNH2, sequence (Q12809 whole entry): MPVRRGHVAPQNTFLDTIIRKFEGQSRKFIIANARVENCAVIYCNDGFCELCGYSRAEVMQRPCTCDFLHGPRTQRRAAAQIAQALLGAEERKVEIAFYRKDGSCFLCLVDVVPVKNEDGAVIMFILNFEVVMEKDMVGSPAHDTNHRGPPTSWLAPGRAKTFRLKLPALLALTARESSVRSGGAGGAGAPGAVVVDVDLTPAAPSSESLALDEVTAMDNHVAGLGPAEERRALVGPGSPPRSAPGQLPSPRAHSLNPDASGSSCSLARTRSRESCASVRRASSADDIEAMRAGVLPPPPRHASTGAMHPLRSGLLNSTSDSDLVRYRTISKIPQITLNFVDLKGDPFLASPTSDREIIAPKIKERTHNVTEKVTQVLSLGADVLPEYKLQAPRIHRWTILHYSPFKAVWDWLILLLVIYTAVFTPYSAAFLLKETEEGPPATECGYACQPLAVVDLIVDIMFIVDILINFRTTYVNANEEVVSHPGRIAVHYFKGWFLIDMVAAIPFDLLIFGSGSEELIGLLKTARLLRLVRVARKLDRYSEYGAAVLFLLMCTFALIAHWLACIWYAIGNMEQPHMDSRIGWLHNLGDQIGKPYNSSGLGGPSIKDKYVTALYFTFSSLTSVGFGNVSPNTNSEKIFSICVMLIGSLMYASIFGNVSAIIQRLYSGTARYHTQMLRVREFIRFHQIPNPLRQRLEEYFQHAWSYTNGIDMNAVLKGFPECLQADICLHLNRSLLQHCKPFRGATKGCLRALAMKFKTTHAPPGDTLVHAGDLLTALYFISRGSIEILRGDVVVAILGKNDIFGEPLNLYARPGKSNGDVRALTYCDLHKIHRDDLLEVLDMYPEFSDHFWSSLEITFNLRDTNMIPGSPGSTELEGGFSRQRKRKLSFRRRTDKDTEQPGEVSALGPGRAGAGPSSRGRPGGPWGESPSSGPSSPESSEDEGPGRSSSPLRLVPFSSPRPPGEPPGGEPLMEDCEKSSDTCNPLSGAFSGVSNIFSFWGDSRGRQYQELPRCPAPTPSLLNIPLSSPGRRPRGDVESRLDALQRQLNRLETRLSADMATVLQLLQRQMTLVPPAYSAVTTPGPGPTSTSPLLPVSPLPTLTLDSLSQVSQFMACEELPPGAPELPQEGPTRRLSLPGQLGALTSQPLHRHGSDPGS

Regarding `CCOC(=O)C1CCN(c2ccc3c(Nc4cc(C)[nH]n4)nc(-c4ccccc4)nc3c2)CC1`, the Activity entry with Mus musculus [1] was “Non-Toxic”; with MDA-MB-231 [4], “Dose-dependent effect”; in the data set with Mus musculus [5] it was “Non-Toxic”; with Mus musculus [6], “Non-Toxic”; with MDA-MB-231 [8], 42.33%; in the data set with Mus musculus [9], “Non-Toxic”. Also, the Activity result with Mus musculus [10], in the data set with Mus musculus [11] and in the data set with Mus musculus [12] was “Non-Toxic” throughout. Moreover, the inhibition result in data set [2] is “Active”. Moreover, the IC50 in data set [3] was above 10 µM; in the data set with MCF7 it was 2.23 µM; in the data set with K562 it was 1.09 µM. Also, the inhibition in vivo at 30 mg/kg in the data set on MDA-MB-231 [7] turned out to be 45%. Further, the Ratio IC50 in the data set filed under Homo sapiens is 66.
